Rpn11 inh = blocks the human proteasome subunit Rpn11 | human 26S proteasome, Ub4-pepOG fluorescence polarization; 20S core pre-blocked with epoxomicin | inhibition, % at 20 µM | O00487 | hit rate 0.59% among 360,000;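 active means inhibition at 20 µM, scaled to each plate's controls, above about 33%, limit read from the data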
Target sequence (O00487 whole entry, looked up): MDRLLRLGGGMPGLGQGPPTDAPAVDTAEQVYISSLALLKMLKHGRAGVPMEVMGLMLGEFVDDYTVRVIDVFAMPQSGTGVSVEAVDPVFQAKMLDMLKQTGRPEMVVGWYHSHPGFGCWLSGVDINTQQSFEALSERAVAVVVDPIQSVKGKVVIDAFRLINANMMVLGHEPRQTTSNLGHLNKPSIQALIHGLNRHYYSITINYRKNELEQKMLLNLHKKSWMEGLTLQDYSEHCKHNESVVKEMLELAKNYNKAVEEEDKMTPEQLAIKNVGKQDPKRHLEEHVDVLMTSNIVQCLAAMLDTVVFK
HNF4A DNA FP = change in binding of human HNF4 alpha to DNA. HNF4a-FITC DNA binding, fluorescence polarization, 1 h. hit rate 0.3% among 360,000. activity change, % at 10 µM; in the data active means activity change above about 30%, passing the limit was not always enough
CSN deneddyl inh = CSN deneddylation inhibition; Q92905; Purified CSN, SCF-Nedd8-OG deneddylation, fluorescence polarization; inhibition, % at 12.5 µM; hit rate 0.38% among 360,000;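 active means pattern-corrected inhibition above about 35%, with an unprinted fluorescence ratio check between 0.5 and 1.5, limit read from the data, passing the limit was not always enough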;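 further: 0% = enzyme with substrate and 100% = substrate without enzyme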
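assay system = purified human Csn5 enzyme expressed in HEK293T cells | amount = 0.24 nM enzyme | buffer or medium = Tris/NaCl/DTT buffer, pH 7.5 | reagent = 10 nM SCFSkp2-Nedd8OG | compound = one concentration, 12.5 µM, 0.25% DMSO | times = 90 min reaction at room temperature | signal = FP | read-out basis = % inhibition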
ATG4B inh = inhibitors of human ATG4B cysteine protease. ATG4B cleavage of LC3-PLA2, NBD-HPC fluorescence, 1 h. hit rate 0.51% among 340,000. inhibition, % at 8.33 µM; in the data active means inhibition above about 40%
TPT1 inhibitor = blocks Candida albicans tRNA 2'-phosphotransferase. recombinant caTPT1, FP RNA substrate dephosphorylation. inhibition, % at 5 µM. hit rate 0.81% among 300,000. AID 1962;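 active means inhibition above the mean of all tested compounds plus 3 SD, set per screening campaign, cut at about 24% in these data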;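 further: plate controls were DMSO alone for no effect and ferristatin control at 100 nM for full effect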
SENP1 FRET inh = inhibitors of human SENP1 SUMO protease catalytic domain. recombinant SENP1 catalytic domain, CyPet-SUMO1-YPet FRET cleavage. inhibition, % at 10 µM. hit rate 0.21% among 360,000. AID 624204;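 active means inhibition at least 30% at 10 µM, raw YFP signal under a set limit, fluorescence ratio 0.5 to 1.5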;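 further: 0% = enzyme with DMSO and 100% = no enzyme wells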
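Test system: hSENP1 catalytic domain, recombinant; Amount: 20 pM final SENP1 enzyme; Medium: Tris pH 8 buffer plus EDTA, NaCl, BME, BSA, NP40, catalase; Schedule: 50 min enzyme reaction, room temperature, light-protected; Technique: FRET fluorescence in CFP and YFP emission channels; Controls: no-enzyme wells low, DMSO-plus-enzyme wells high control.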
ATG4B conf = confirmation of human ATG4B inhibitors. shares compounds with ATG4B inh. ATG4B protease fluorescent substrate cleavage assay. inhibition, % at 8.33 µM. hit rate 92% among 320; in the data active means inhibition above about 39%
PLA2 counter = inhibits human PLA2, flagging false ATG4B inhibitors; purified PLA2, NBD-C6-HPC fluorescence, 45 min; inhibition, % at 8.33 µM; shares compounds with ATG4B inh; hit rate 66% among 1,600; in the data active means inhibition above about 50%
Target sequence (P04054 whole entry, looked up): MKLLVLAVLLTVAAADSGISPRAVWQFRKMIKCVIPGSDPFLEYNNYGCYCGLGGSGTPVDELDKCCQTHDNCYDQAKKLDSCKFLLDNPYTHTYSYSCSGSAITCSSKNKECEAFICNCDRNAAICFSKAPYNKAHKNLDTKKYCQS
An asterisk follows results filed as active; · = no result shown. In the library only some 2% were active in any assay of this set; here they are far more common.

SMILES | Rpn11 inh | HNF4A DNA FP | CSN deneddyl inh | ATG4B inh | TPT1 inhibitor | SENP1 FRET inh | ATG4B conf | PLA2 counter
Cc1ccc(-c2nnc(Nc3ccc(OCC(N)=O)cc3)c3ccccc23)cc1S(N)(=O)=O | 0.3 | 1.1 | 3.3 | 32.9 | -1.5 | 1.2 | · | ·
CCN(CC(=O)Nc1c(F)cccc1F)C(=O)c1ccc(OCC(=O)N2CCOCC2)c(OC)c1 | -4.6 | 3.3 | -0.7 | -1.8 | · | -2.0 | · | ·
COc1ccc(/C=N/NC(=O)c2ccc(F)cc2)cc1CN1CCc2cc(OC)c(OC)cc2C1C (stereo not given) | 11.2 | 1.9 | 5.4 | -8.9 | 1.0 | -8.4 | · | ·
COCCn1c(N)c(N(Cc2ccccc2)C(=O)c2ccc(N3CCCC3=O)cc2)c(=O)[nH]c1=O | 3.0 | -4.0 | -0.5 | -3.9 | · | 0.1 | · | ·
COc1cnc(SCc2c(Cl)cccc2Cl)nc1Cl | -0.5 | 2.4 | -2.3 | 50.2* | 1.6 | -0.7 | 59.4* | 34.5
Cc1cc(C)c2nc(/N=C(\N)NC(=O)c3ccccc3)nc(C)c2c1 | 1.4 | -0.3 | 0.4 | -10.1 | -3.7 | -1.6 | · | ·
O=C(Cn1c(=O)cnc2ccccc21)Nc1cccc(S(=O)(=O)N2CCOCC2)c1 | 5.3 | 2.5 | -3.7 | -17.9 | · | -9.7 | · | ·
Cc1ccccc1-c1cccc([C@@H]2C[C@H]3[C@H](CON3C)CN2C(=O)C(C)(C)C)c1 | 2.5 | 1.0 | 1.1 | 6.3 | · | 2.7 | · | ·
CCOC(=O)c1sc(NC(=O)CCCn2nc([N+](=O)[O-])c(Cl)c2C)c(C(=O)OCC)c1C | -4.8 | -4.1 | -1.1 | 57.0* | 0.9 | 2.9 | · | 52.0*
CC1(C)Cc2ccccc2-c2nnc(SCC(=O)Nc3nc4ccccc4s3)n21 | 4.9 | -2.3 | 7.3 | 41.8* | 3.1 | 1.0 | · | 50.7*
Nc1nc(SCc2nnc(SCC(=O)O)n2-c2ccccc2)nc2sc3c(c12)CCCC3 | -2.2 | 5.6 | 4.2 | 46.1* | -2.0 | 3.1 | · | 63.0*
COc1ccc(-c2oc3ccccc3c(=O)c2OC(=O)c2ccc(C)cc2)cc1 | 4.6 | 1.1 | 2.5 | 3.9 | -2.2 | 2.8 | · | ·
Cc1cc(C(=O)N/N=C/c2ccc(-c3cccc([N+](=O)[O-])c3)o2)n[nH]1 | 1.7 | -0.8 | 3.8 | 5.9 | -1.5 | 8.7 | · | ·
COc1ccc(Nc2cc(C(=O)N3CCc4ccccc4C3)c3ccccc3n2)c(OC)c1 | -0.4 | -2.7 | 3.1 | 67.7* | -5.8 | -2.5 | · | 81.5*
CN(CC(=O)Nc1ccc(C#N)cc1)CC(=O)Nc1ccc(N2CCOCC2)cc1 | -2.8 | 0.2 | -6.4 | 40.6* | -2.6 | 2.6 | · | 2.5
O=C(NC(=S)Nc1sc2c(c1C(=O)O)CCCC2)c1ccccc1 | 18.3 | -4.1 | 6.3 | 52.4* | 1.1 | 1.0 | · | 61.9*
CCN1CCN(c2nc3c(C)cccn3c(=O)c2/C=C(\C#N)S(=O)(=O)c2ccccc2)CC1 | -12.4 | -8.0 | -0.9 | 50.2* | -6.5 | -14.3 | · | 51.6*
CCOC(=O)c1ccn(CSc2c(F)c(F)cc(F)c2F)n1 | -0.4 | -0.8 | 0.7 | 4.1 | · | 0.9 | · | ·
CCCCC(c1nnnn1C(C)C)N1CCN(C(=O)c2ccco2)CC1 (stereo not given) | -8.4 | 1.4 | 2.2 | 3.8 | -1.9 | 0.0 | · | ·
C=CCN1C(=O)C(Cc2ccccc2Cl)SC1=Nc1ccc(C(=O)O)cc1 (stereo not given) | 1.5 | -1.1 | 3.9 | 55.3* | -2.7 | 0.8 | · | 58.5*
COc1cc(NC(=S)Nc2cccc(Cl)c2Cl)c(OC)cc1Cl | -2.5 | 0.8 | 1.0 | 40.0* | 0.1 | -1.2 | · | 60.0*
O=C1[C@H](Cc2ccccc2)NCC=CC[C@H](c2ccc(Cl)cc2)N1Cc1ccccc1 | 17.8 | 0.7 | -3.9 | 56.6* | · | -3.0 | · | 69.6*
Cc1ccsc1C(=O)NCCC(c1ccccc1)c1ccccc1 | -6.0 | -2.2 | -3.7 | 40.6* | 3.0 | 2.0 | · | 49.2
O=C1c2ccccc2C(=O)N1c1nc(-c2cccs2)cs1 | 2.0 | 3.8 | 7.7 | 58.9* | -3.5 | 2.5 | · | 63.5*

Bioassay records deposited in PubChem by several laboratories.
